Values belong to the molecule of their own block, whether it stands above or below them.
Columns and labels:
[1] = test system: Pf1 PHD1/MBD (residues 48–241); assay: NMR of 15N-labeled Pf1 PHD1/MBD with MRG15 proteins; assay type: binding, human
[2] = test system: Pf1 PHD1 (residues 48–116); assay: NMR of 15N-labeled Pf1 PHD1 with full-length MRG15 and Pf1 MBD; assay type: binding, human; conditions: 1:1 mixture with full-length MRG15; pH 7.5, 25 °C
H3 (1-42) = assay: 15N-labeled H3; assay type: binding, human; conditions: 80 μM 15N-H3, 2 equivalents unlabeled Pf1 PHD1; 20 mM Tris-d11 pH 6.0, 50 mM NaCl, 10 μM ZnSO4, 15 mM DTT, 25 °C
Pf1 PHD1 = Pf1 PHD1 (Homo sapiens, UniProt Q96QT6); assay: NMR of mixture of 15N-MRG15 CD and 15N-Pf1 PHD1; assay type: binding; conditions: 1:1 mixture, absence of histone targets
Outline: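 Both proteins were recombinant, expressed in E. coli BL21(DE3) and uniformly 15N-labelled by growth in M9 minimal medium with 15N-ammonium sulfate. They were purified by affinity resin, TEV cleavage and reversed-phase HPLC, then lyophilized; labelling was confirmed by ESI-MS. Pf1 PHD1 was refolded in 6 M Gdn-HCl with 50 mM DTT (42 °C, 5 h), given ZnSO4, and gel-filtered. Concentrations were measured spectrophotometrically.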

B1: full-length MRG15: full-length MRG15 (residues 1–323) (protein)
chain: MAPKQDPKPKFQEGERVLCFHGPLLYEAKCVKVAIKDKQVKYFIHYSGWNKNWDEWVPESRVLKYVDTNLQKQRELQKANQEQYAEGKMRGAAPGKKTSGLQQKNVEVKTKKNKQKTPGNGDGGSTSETPQPPRKKRARVDPTVENEETFMNRVEVKVKIPEELKPWLVDDWDLITRQKQLFYLPAKKNVDSILEDYANYKKSRGNTDNKEYAVNEVVAGIKEYFNVMLGTQLLYKFERPQYAEILADHPDAPMSQVYGAPHLLRLFVRIGAMLAYTPLDEKSLALLLNYLHDFLKYLAKNSATLFSASDYEVAPPEYHRKAV
modifications: left off: His tag (from the vector pMCSG7), end not stated, state not stated
effect on 15N-Pf1 PHD1/MBD spectrum ([1]; equimolar, 20 mM Tris pH 7.5, 50 mM NaCl, 10 μM ZnSO4, 15 mM DTT, 0.2% NaN3, 25 °C): disappearance of most of the resonances belonging to the PHD1 domain | effect on 15N-PHD1 spectrum without Pf1 MBD [2]: little or no perturbations compared to the apo-PHD1

B2: PHD1: human Pf1 PHD1 domain (residues 48–116) (protein)
chain: RRSGRATNHDSCDSCKEGGDLLCCDHCPAAFHLQCCNPPLSEEMLPPGEWMCHRCTVRRKKREQKKELG
modifications: left off: GST, end not stated, cleaved
perturbation of H3 (1-42) resonances (H3 (1-42)): The amide resonances of Thr3 and Lys4 were broadened beyond detection upon PHD1 addition while that of Thr6 was significantly broadened

direct interaction of MRG15 CD and Pf1 PHD1 (Pf1 PHD1): largely unperturbed
B3: MRG15 CD: MRG15 CD (residues 1–90) (protein)
chain: MAPKQDPKPKFQEGERVLCFHGPLLYEAKCVKVAIKDKQVKYFIHYSGWNKNWDEWVPESRVLKYVDTNLQKQRELQKANQEQYAEGKMR
modifications: left off: His6, N-terminal, cleaved
involvement of MRG15 CD in PHD1 interactions ([1]; 1D 1H NMR of Pf1 PHD1/MBD-MRG15 complex (Supp. Fig. S4)): appeared to be not involved in PHD1 interactions

Reference: publication PMC3428507 (Journal of molecular biology, 2012)
